Rows were chosen to be rich in hits. Some 4.1% of all compounds tested hit in one or more screens of this group.
Dynein cargo inh = inhibitors of GR-EGFP nuclear translocation, primary screen, dynein cargo transport inhibitor project, imaging, high-content, 3617.4 mouse cells | test concentration mostly 20 µM; stimulated with dexamethasone, 1 µM; stronger effect = lower value | z-score, hits read low | actives 0.47% (n = 220,000);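 active means plate z-score of nuclear minus cytoplasmic receptor signal below a set negative limit, without overly bright fluorescence or cell loss, cut at about -3.5 in these data, passing the limit was not always enough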;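 further: z-score of nuclear minus cytoplasmic ring GR-EGFP intensity difference per well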
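Schedule: 48 h induction, then 1 h compound, then 30 min agonist, 37 °C. Buffer or medium: tetracycline-free induction medium containing charcoal-stripped FBS. Reagent: 1.0 µM final dexamethasone stimulus. Evaluation: nuclear versus cytoplasmic GR-EGFP signal, averaged per well. Signal: high-content fluorescence imaging after fixation.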
ROMK mod = ROMK potassium channel modulators, primary screen, cell-based, thallium flux, MLSMR library; ATP-sensitive inward rectifier potassium channel 1 (Homo sapiens), P48048; Tet-inducible ROMK, thallium flux fluorescence; actives lie on both sides; actives 2% (n = 130,000); B-score at 10 µM; AID 1918, 2009;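 active means signal ratio slope over the read window, or its plate-corrected B-score, at least 3 SD from the plate mean, either direction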;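 further: B-score of the F/F0 ratio slope over 7 to 12 s after thallium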
Target sequence (P48048 whole entry, looked up): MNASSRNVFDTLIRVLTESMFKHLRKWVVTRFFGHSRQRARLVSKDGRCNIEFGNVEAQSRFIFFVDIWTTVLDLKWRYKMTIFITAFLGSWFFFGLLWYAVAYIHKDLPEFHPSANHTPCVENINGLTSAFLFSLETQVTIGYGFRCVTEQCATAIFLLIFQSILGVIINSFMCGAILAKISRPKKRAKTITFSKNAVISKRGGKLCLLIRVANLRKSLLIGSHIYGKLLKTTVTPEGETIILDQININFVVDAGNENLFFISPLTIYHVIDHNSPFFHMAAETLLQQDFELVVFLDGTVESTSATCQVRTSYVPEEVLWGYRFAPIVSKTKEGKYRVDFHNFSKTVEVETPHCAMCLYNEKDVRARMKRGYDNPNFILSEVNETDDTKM
Autophagy mod = autophagy modulators in MEF cells, primary screen, imaging, high-content, MEF GFP-LC3 | MEF GFP-LC3 puncta imaging; test concentration mostly 10 µM | actives 0.98% (n = 190,000) | calls only at 10 µM (by protocol);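 active means percentage of spot-positive cells more than 3 SD above its plate mean, without a fluorescence outlier flag or 80% toxicity; inconclusive means no clear call, values can overlap the other calls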;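 further: spot-positive cell cutoff set from DMSO-treated cells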
Redox H2O2 prof = compounds producing H2O2 with reducing agent – biochemical, NIH compound library profiling, artefact control for MLSCN library redox annotation, primary screen. actives 0.03% (n = 200,000). activation, % at 10 µM. AID 878, 2007. DTT-dependent redox cycling H2O2, phenol red/HRP absorbance; 100% = 100 µM peroxide control, 0% = buffer;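 active means activation of at least 50% relative to the plate's high and low controls in the primary single-dose screen; inactive means activation below 50%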;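 further: compound incubated with DTT at 0.8 mM final as the reducing agent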
KCC2 mod = KCC2 cotransporter modulators, thallium flux, primary screen, cell-based, HEK293 KCC2, FluoZin-2 fluorescence, MLSMR; AID 1456, 2008; Solute carrier family 12 member 5 (Homo sapiens), Q9H2X9; B-score of Tl+ flux slope (higher = more flux/activation; lower = inhibition) at 10 µM; KCC2 cells, thallium flux FluoZin-2 fluorescence; actives 2.2% (n = 190,000);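 active means thallium flux slope and its plate-corrected score both differing from the plate sample mean at a set confidence after two filtering rounds, in either direction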;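 further: slope of fluorescence scaled to starting intensity during 10 to 20 s after thallium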
ROMK retest = ROMK channel modulator hit retest, confirmation, cell-based, thallium flux, duplicate, resupplied hits; shares compounds with ROMK mod; fluorescence ratio; stronger effect = lower value; normalized thallium flux (F/F0 slope) at 10 µM; actives 54% (n = 3,000);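 active means Flux at 10 µM at least 3 SD below or above vehicle control mean in one or both replicates; inconclusive means no clear call, values can overlap the other calls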
The depositor's hits bear a star; i = inactive; ? = inconclusive; · = no result given; + = active, no number.

SMILES	Dynein cargo inh	ROMK mod	Autophagy mod	Redox H2O2 prof	KCC2 mod	ROMK retest
Cn1cc(/C=C2\SC(=S)N(NC(=O)c3ccccc3)C2=O)c2ccccc21	1.3	-3*	i	-1	-2.6	0.058*
O=C1CC(=O)N(CCNc2ncc(C(F)(F)F)cc2Cl)C(=O)N1	0.019	·	i	2	·	·
CCOC(=O)CN1C=C(c2ccc3ccccc3n2)C(C[N+](=O)[O-])c2ccccc21 (stereo unspecified)	1.4	-3.8*	i	1	-1.9	0.049*
COc1ccc(CC(=O)NNC(=O)c2c(-c3ccccc3Cl)noc2C)cc1OC	-0.97	·	·	·	0.03	·
O=C(c1cccc(F)c1)N1CCN(C(=O)c2cc(-c3ccc(Cl)cc3Cl)on2)CC1	-0.22	-4.2*	i	0	-1.1	?
O=C(C[n+]1cccc(CNC(=O)c2ccc(OC(F)F)cc2)c1)Nc1ccc(SC(F)F)cc1	1.9	-4*	i	0	-0.51	0.071
Cc1cc(N=Cc2cc(Br)ccc2O)no1	1.6	·	i	2	-0.51	?
O=C(N=Nc1c(O)[nH]c2ccc(F)cc12)C1COc2ccccc2O1 (stereo unspecified)	-0.41	·	·	·	0	·
Cc1ccc(NC(=O)CN2CCCCCC2)cc1[N+](=O)[O-]	0.31	-0.28	i	0	0.71	·
Cc1cccn2c(CNC3CCCc4ccccc43)c(C(=O)N3CCCCC3)nc12 (stereo unspecified)	1.3	-3*	i	0	0.48	0.061*
COc1ccccc1NC(=O)c1csc2c1CCC(C)C2 (stereo unspecified)	-0.28	·	i	0	-0.68	·
O=C(NC1CCCCCC1)c1cccs1	-0.65	·	i	3	-0.0016	·
O=C(CSc1nc2c(sc3ccccc32)c(=O)n1CCCN1CCCC1)NCc1ccccc1	-0.15	-3.5*	i	-1	-1.1	0.06*
O=C(NC(=S)Nc1ccc(CN2CCCCC2)cc1)c1cccc(OCc2ccccc2)c1	-0.89	0.14	i	-1	1.3	·
Cc1ccc(/C=C2\SC(=S)N(CCCC(=O)Nc3ccccn3)C2=O)cc1	0.15	·	i	-4	1.5	0.074
Cn1cccc1/C=C1\Cc2ccccc2C1=O	-0.17	-1.1	i	-1	-0.42	·
CCCCNC(=O)CC(C(=O)N1CCc2ccccc21)n1ccnc1 (stereo unspecified)	0.029	-0.088	i	0	0.86	·
Cc1noc(NS(=O)(=O)c2ccc(N/C=C\C(=O)c3ccc(F)cc3)cc2)c1C	-0.71	3.9*	i	0	-0.071	0.083
COc1ccc2[nH]c(C(O)(Cc3cccnc3)Cc3cccnc3)cc2c1	0.26	·	i	0	0.42	·
Cc1nc2c(C(=O)NCc3ccco3)cnn2c(C)c1Cc1ccc(F)cc1Cl	0.85	·	i	1	-2.2	0.072
O=C(NC(=S)N1CCN(c2ccccc2)CC1)c1ccc(S(=O)(=O)N2CCOCC2)cc1	-0.62	·	·	·	2	·
CC1=C(C(=O)OCC2CCCO2)C(c2coc3ccc(Cl)cc3c2=O)C2=C(CCCC2=O)N1 (stereo unspecified)	-0.83	-2.7*	i	0	0.14	0.073
Cc1ccc(Cn2c(CN3CCN(C(=O)c4ccco4)CC3)nc3c2c(=O)n(C)c(=O)n3C)cc1	4.8	2.6*	i	0	·	0.092
CC(C)Sc1nc2c([nH]1)c(=N)ncn2Cc1ccccc1	-0.036	-4.4*	i	0	-0.88	0.057*
COc1ccc(C(=O)Nc2ccc3c(c2)nc(CCNC(C)=O)n3C)cc1	1.7	3*	i	0	·	0.075
SMILES	Dynein cargo inh	ROMK mod	Autophagy mod	Redox H2O2 prof	KCC2 mod	ROMK retest
COc1ccc(OC)c(C(=O)c2coc3ccc(OCC(=O)O)cc23)c1	0.98	2.8*	i	0	·	0.07
CCc1cc(SC#N)ccc1N	-0.63	-0.0012	i	-2	-0.35	·
COc1ccc(C(=O)C2CCCN(S(=O)(=O)C(C)C)C2)c(C)c1 (stereo unspecified)	-0.61	-0.013	i	1	-0.017	·
Cc1ccc(N2C(=O)[C@@H]3[C@H](C2=O)[C@H]2C=C(C(=O)c4ccccc4)C=CN2[C@@H]3C(=O)c2ccc(Cl)cc2)cc1	-0.29	·	i	0	0.25	0.077
CC1CCN(C(=O)c2ccc(CNc3c(N4CCCC4)c(=O)c3=O)cc2)CC1	1.8	-0.97	·	·	1.3	·
CC(C)n1nnc2c(=O)oc3ccccc3c21	0.72	0.34	i	-1	-1.7	·
Fc1cnc(N2CCOCC2)nc1N1CCOCC1	2.3	0.088	i	-1	0.17	·
O=S(=O)(NC1CCCC1)c1ccc(S(=O)(=O)N(Cc2cccs2)CC2CCCO2)cc1 (stereo unspecified)	-0.76	-3.1*	i	2	-1.1	0.073
Cc1nc(SCC(=O)N2CCN(C(=O)c3ccco3)CC2)c2c(C)c(C)sc2n1	-0.36	·	i	1	-0.14	·
O=C1CCCc2nc3c(cc21)C(O)Oc1ccccc1-3 (stereo unspecified)	-0.19	·	i	-1	·	0.075
CC1CCN(C(=O)CSCC(=O)Nc2nc(-c3cccs3)cs2)CC1	-1.6	·	i	0	2.7	0.065*
COc1ccc(CN(C(=O)c2oc3ccccc3c2C)C2CCS(=O)(=O)C2)cc1OC (stereo unspecified)	0.59	·	i	1	·	·
O=C1OC(c2cccs2)=N/C1=C\c1ccc(-c2cccc(Cl)c2)o1	-1.9	·	i	0	·	0.052*
Clc1ccc(-c2csc(-c3cccnc3)n2)s1	-0.84	1.3	·	·	-0.99	·
CC1(C)Oc2ccccc2OC1(O)c1ccc2ccccc2n1 (stereo unspecified)	0.66	·	i	0	0.027	0.064*
Cc1noc(C)c1COc1ccc(CC(=O)NCc2ccccc2)cc1	0.32	3.1*	i	-1	0.12	0.1*
O=S(=O)(Nc1cccc2nsnc12)c1ccccc1	-0.35	·	i	0	0.87	·
CC1SC(C)C(=O)N(CC(=O)NCc2ccc(F)cc2)C1=O (stereo unspecified)	0.8	-0.35	i	1	0.66	·
COc1ccccc1Oc1ccc(-c2cnc3ccccc3n2)cc1[N+](=O)[O-]	-1	·	i	0	0.43	·
COc1ccc(S(=O)(=O)N(C)C)cc1NC(=O)COC(=O)c1nn(C)c(=O)c2ccccc12	1	0.19	i	-1	-0.85	·
CC(C)c1onc(C(=O)N(C)Cc2ccccc2)c1[N+](=O)[O-]	-0.044	-0.22	i	-1	-1.7	·
